{"source": "paper PMC3562655", "about": "(Journal of bone and mineral research : the official journal …, 2013)", "key": {"[1]": {"biological_target": "T1, purified recombinant human PHOSPHO1 (Homo sapiens, UniProt Q8TCT1)", "T1 sequence (Q8TCT1 1-292 isoform Q8TCT1-3)": "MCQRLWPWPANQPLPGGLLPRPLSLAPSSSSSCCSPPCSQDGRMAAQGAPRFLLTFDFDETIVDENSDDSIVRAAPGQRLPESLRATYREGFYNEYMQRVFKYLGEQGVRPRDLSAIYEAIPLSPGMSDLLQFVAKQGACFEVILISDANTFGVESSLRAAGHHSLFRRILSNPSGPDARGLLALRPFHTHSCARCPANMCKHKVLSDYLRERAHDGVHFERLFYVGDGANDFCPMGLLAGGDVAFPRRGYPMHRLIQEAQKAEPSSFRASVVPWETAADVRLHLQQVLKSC", "assay": "PHOSPHO1 inhibition, Biomol Green colorimetric phosphate release assay", "format": "biochemical", "conditions": "for IC50: pH 6.7, 60 min room temperature"}, "PHOSPHO1": {"biological_target": "T2, PHOSPHO1 (Homo sapiens, UniProt Q8TCT1)", "T2 sequence (Q8TCT1 1-292 isoform Q8TCT1-3)": "T1 sequence (Q8TCT1 1-292 isoform Q8TCT1-3)", "assay": "Mechanism of PHOSPHO1 inhibition, double reciprocal plots", "format": "biochemical"}, "WT VSMCs": {"system": "WT VSMCs", "assay": "Calcification assay, Alizarin Red staining of WT VSMCs", "format": "cell-based, mouse", "how_it_was_run": "(§1)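 Aortic VSMCs from WT, Enpp1-/- or Phospho1-/- mice were isolated by collagenase digestion and grown in triplicate for 21 days. Medium was α-MEM with 50 µg/mL ascorbic acid plus 2.5 mmol/L β-glycerophosphate (all genotypes) or 3 mmol/L sodium phosphate (WT), changed every second day. Test compound (DMSO; final 30 µmol/L), alone or combined, was added at each change. Staining used 2% Alizarin Red (pH 4.2, 30 min RT), then 10% cetylpyridinium chloride extraction, absorbance read. Values are % of vehicle control, mean ± S.E.M.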"}, "[2]": {"system": "Phospho1^-/- chondrocytes", "assay": "Mineralization of Phospho1-/- chondrocytes", "format": "cell-based", "conditions": "not shown"}, "TNAP": {"biological_target": "T3, TNAP (Homo sapiens, UniProt P05186)", "T3 sequence (P05186 18-502 limits assumed)": "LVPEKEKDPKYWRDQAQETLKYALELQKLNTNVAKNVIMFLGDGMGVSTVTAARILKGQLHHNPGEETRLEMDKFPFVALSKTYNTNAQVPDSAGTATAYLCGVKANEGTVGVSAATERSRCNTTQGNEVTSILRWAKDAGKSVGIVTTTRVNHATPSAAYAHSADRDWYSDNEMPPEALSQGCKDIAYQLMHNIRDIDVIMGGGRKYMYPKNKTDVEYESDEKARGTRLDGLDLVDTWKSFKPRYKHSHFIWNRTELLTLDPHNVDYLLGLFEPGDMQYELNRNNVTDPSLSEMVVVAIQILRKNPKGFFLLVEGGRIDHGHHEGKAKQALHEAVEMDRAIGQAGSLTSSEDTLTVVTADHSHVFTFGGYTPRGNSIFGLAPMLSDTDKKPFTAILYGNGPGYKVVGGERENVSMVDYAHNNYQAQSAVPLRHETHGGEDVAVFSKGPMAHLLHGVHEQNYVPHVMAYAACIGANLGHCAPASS", "conditions": "ref Ciancaglini et al. (2010), 25, 42; cited from earlier work"}, "ENPP1": {"biological_target": "T4, ENPP1 (Homo sapiens, UniProt P22413)", "T4 sequence (P22413 98-925 limits assumed)": "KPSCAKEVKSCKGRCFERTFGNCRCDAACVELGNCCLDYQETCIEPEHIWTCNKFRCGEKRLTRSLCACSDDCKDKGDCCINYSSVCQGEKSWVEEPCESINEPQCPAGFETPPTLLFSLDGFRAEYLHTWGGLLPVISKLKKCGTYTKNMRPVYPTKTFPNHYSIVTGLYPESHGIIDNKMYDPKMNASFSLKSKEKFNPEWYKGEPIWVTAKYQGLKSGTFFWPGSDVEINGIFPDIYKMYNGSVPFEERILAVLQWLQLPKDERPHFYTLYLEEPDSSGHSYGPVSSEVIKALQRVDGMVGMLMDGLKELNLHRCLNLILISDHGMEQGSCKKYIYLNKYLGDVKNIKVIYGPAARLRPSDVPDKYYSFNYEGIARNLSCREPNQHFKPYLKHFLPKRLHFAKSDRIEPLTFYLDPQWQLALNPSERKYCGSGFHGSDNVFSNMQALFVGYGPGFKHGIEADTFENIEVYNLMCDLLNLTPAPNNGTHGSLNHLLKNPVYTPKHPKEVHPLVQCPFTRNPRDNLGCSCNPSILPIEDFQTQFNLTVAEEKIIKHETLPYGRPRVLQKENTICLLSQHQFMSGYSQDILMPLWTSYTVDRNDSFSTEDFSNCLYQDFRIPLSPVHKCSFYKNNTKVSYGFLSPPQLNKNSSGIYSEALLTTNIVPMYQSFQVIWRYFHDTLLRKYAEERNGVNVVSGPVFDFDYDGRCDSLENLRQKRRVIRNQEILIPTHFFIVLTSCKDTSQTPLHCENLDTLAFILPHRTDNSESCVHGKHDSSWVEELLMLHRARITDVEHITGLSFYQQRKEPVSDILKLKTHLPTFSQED", "conditions": "cited from earlier work"}, "Enpp1^-/- VSMCs": {"system": "Enpp1^-/- VSMCs", "assay": "Calcification assay, Alizarin Red staining of Enpp1-/- VSMCs", "format": "cell-based, mouse", "conditions": "21 days, β-glycerophosphate, inhibitor 30 μmol/L", "how_it_was_run": "as §1"}, "Phospho1^-/- VSMCs": {"system": "Phospho1^-/- VSMCs", "assay": "Calcification assay, Alizarin Red staining of Phospho1-/- VSMCs", "format": "cell-based, mouse", "conditions": "21 days, β-glycerophosphate, inhibitor 30 μmol/L", "how_it_was_run": "as §1"}}}
{"molecule": "Cc1c(OCC(F)(F)F)ccnc1C[S+]([O-])c1nc2ccccc2[nH]1", "note": "(stereo not shown) [Lansoprazole]", "values": [{"measurement": "IC50", "setting": "[1]; P-Cho IC50, substrate P-Cho 62.5 μmol/L", "value": "60 ± 10", "unit": "nM"}, {"measurement": "IC50", "setting": "[1]; P-Etn IC50, substrate P-Etn 62.5 μmol/L", "value": "70 ± 10", "unit": "nM"}, {"measurement": "Ki", "setting": "PHOSPHO1", "value": "160 ± 30", "unit": "nM"}, {"measurement": "nature of the PHOSPHO1 inhibition", "setting": "PHOSPHO1; double reciprocal plots versus P-Etn", "value": "competitive"}, {"measurement": "toxicity to smooth muscle cells observed in the mineralization studies", "setting": "WT VSMCs", "value": "showed toxicity to smooth muscle cells"}, {"measurement": "effect on mineralization in words", "setting": "WT VSMCs; WT VSMCs, 21 days, inhibitor 30 μmol/L", "value": "significantly inhibited mineralization"}, {"measurement": "mineralization of Phospho1-/- chondrocytes", "setting": "[2]", "value": "inhibited mineralization"}, {"measurement": "inhibition of TNAP activity", "setting": "TNAP", "value": "partially inhibits"}, {"measurement": "inhibition of ENPP1 activity", "setting": "ENPP1; ref Ciancaglini et al. (2010), 25, 42", "value": "partially inhibits"}]}
{"molecule": "COc1ccc(OC)c(S(=O)(=O)Nc2cnc3ccccc3c2)c1", "note": "[MLS-0038949]", "values": [{"measurement": "inhibition of PHOSPHO1 in point experiments", "setting": "[1]; inhibitor 1, 10, 30 μmol/L, substrates P-Etn and P-Cho", "value": "selectively inhibits TNAP, but not PHOSPHO1"}, {"measurement": "effect on mineralization in words", "setting": "Enpp1^-/- VSMCs", "value": "strongly reduced mineralization"}, {"measurement": "effect on mineralization in words", "setting": "Phospho1^-/- VSMCs", "value": "significantly inhibited mineralization"}, {"measurement": "cross-inhibition of ENPP1", "setting": "ENPP1", "value": "does not cross-inhibit"}]}
